T cruzi repl = inhibitors of intracellular T. cruzi growth, primary screen, luminescence, NIH3T3 host cells. inhibition, % (concentration not given with the values). 300,000 compounds, 1.4% hits. T. cruzi beta-gal in NIH3T3, 90 h. AID 1885, 2009;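 active = mean inhibition across valid replicates above about 55%, limit read from the data; inconclusive = mean below that limit but half or more replicates reach it; inactive = mean below it, under half of replicates reach it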;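 also: signal also drops with host cell toxicity which is not excluded here; 0% = plate median of DMSO wells and 100% = zero luminescence signal; higher percent means less beta-gal luminescence so fewer parasites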
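System: NIH/3T3 fibroblasts plus reporter T. cruzi. Medium: DMEM plus 2% FBS. Probe or stimulus: 5000 reporter trypomastigotes per well. Compound: single 50 nL compound addition per well in DMSO. Incubation: co-culture of at least 90 h after 3 h attachment. Detection: GalScreen β-gal luminescence, detergent lysis, 60 min. Evaluation: parasite load inhibition, %.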
HSF1 inhib = HSF1 inhibitors in luciferase reporter cells, primary screen, cell-based, NIH3T3, luminescence | NIH3T3-HGL HSE-luciferase, MG132-induced, luminescence 8 h; stronger effect = lower value | activity change, negative = inhibition, % at 7.5 µM (by protocol) | 300,000 compounds, 0.77% hits;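 active = more than half of replicate wells show activity change below -50%, luminescence cut by over half; inconclusive = some wells, but at most half, below -50%; inactive = no replicate well below -50%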;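 also: luciferase reports HSF-1 transcriptional activity via heat shock element; 0% = median of DMSO wells and -100% = zero luminescence signal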
HIF activator = HIF pathway transcriptional activators, primary screen, cell-based, U2OS HRE-luciferase, luminescence; U2OS HRE-luciferase reporter; normalized: DMSO 0%, desferrioxamine 100%; activation, % at 7.5 µM (by protocol); 300,000 compounds, 0.32% hits;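 active = mean activation of at least 10% of the iron chelator positive control signal, with at least half of replicates also reaching 10%; inconclusive = mean and replicate majority disagree about reaching 10%; inactive = mean and most replicates under 10%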
HSF-1 act = HSF-1 activators, primary screen, NIH3T3-HGL cells, MG132 stress, luminescence, single point; NIH3T3-HGL HSF-1 luciferase reporter, 8 h; 100% = twice DMSO control signal; activation, % at 9 µM; 300,000 compounds, 1.7% hits; AID 504408, 2011;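 active = mean replicate activation of at least 50% with a set share of replicates each reaching 50%; inconclusive = only one of those two conditions met; inactive = mean below 50% and too few replicates reaching it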;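 also: 0% = median of the neutral control wells and 100% = twice that signal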
Calb FLC = C. albicans growth inhibition with fluconazole, primary screen, CaCi-2 strain, Alamar Blue fluorescence; C. albicans CaCi-2 + fluconazole, 48 h; growth inhibition, % (no concentration beside the values); 300,000 compounds, 0.57% hits;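 active = growth inhibition above about 58% in most replicates, limit read from the data, passing the limit was not always enough; inconclusive = exactly half the replicates above a set limit; inactive = most replicates below a set limit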;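 also: all wells also contain fluconazole at 8 µg/ml as a sub-toxic cotreatment; 0% = median of DMSO wells and 100% = median of geldanamycin control wells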
* marks the source's active call; other numbers are inactive results; u = inconclusive; x = no result shown. This is a sample that favours compounds with a hit; in the whole collection about 4.4% have one here.

SMILES	T cruzi repl	HSF1 inhib	HIF activator	HSF-1 act	Calb FLC
COc1ccc(CNC2CCSc3ccccc32)cc1OC (stereo not drawn)	3	27	0	63*	3
CCOC(=O)c1ccc(Nc2ncnc3ccccc23)cc1	-8	-26	5	-28	1
CN1CCN(C2Cc3cc(F)ccc3Sc3ccc(Cl)cc32)CC1 (stereo not drawn)	34	1	1	7	42
COc1ccc2c(c1)NC(C)(C)C=C2C	66*	-8	0	-4	1
COc1ccc(NC(=O)c2ccc([N+](=O)[O-])s2)c([N+](=O)[O-])c1	64*	24	-1	14	13
c1ccc2c(c1)ccc1ncccc12	-23	-9	1	-15	1
O=C(O)CSCC(=O)Nc1ccc(C2CCCCC2)cc1	-9	-78*	-4	-79	8
CC(C)(C)C1CCC(=O)N(CCC#N)CC1 (stereo not drawn)	-22	9	-2	-3	-1
O=C(Nc1cccnc1)c1cccc(F)c1	-17	-8	0	-4	24
COc1ccc(S(=O)(=O)Nc2ccccc2OC)cc1NC(=O)Cc1cccs1	6	-1	2	3	-3
CC1Cc2ccccc2N1CC(=O)NC(=O)NCc1ccccc1 (stereo not drawn)	0	-75*	-2	-75	-6
NC(=O)[C@@H]1CCCNc2c(I)cc([N+](=O)[O-])cc2C(=O)N[C@@H](Cc2ccccc2)C(=O)N[C@@H](Cc2cnc[nH]2)C(=O)N1	-9	-3	0	10	18
Cc1cc(O)c(/C=N/Nc2cccc(Cl)c2)c(=O)o1	20	1	0	-2	-3
OCCNc1c2ccccc2nc2ccccc12	59*	5	24*	13	33
O=C(/C=C(\O)c1ccccc1)C(=O)NNC(=O)c1ccccc1[N+](=O)[O-]	-2	2	2	-13	-6
Cc1cccc(CN2CCN(Cc3cccc4nonc34)CC2CCO)n1 (stereo not drawn)	4	2	-1	2	-20
Cc1cc2occ(CC(=O)NCc3cccs3)c2cc1C(C)C	36	12	0	62*	-13
CC(=O)Nc1ccc2nc(NC(=O)c3ccc([N+](=O)[O-])o3)sc2c1	30	19	-18	21	3
O=C(O)/C=C/C(=O)Nc1nc(-c2ccc3ccccc3c2)cs1	7	-8	0	-2	1
Cc1cc(C)c(S(=O)(=O)N2CCCC(C(=O)NCCC3=CCCCC3)C2)c(C)c1 (stereo not drawn)	11	27	-1	60*	-7
S=C(Nc1ccc2nsnc2c1)N1CCCC1	16	41	1	75*	2
N#Cc1c2c(c(NCc3ccco3)n3c1nc1ccccc13)CCC2	x	x	x	x	-1
O=C(Cn1nc(-c2ccc(Cl)cc2)ccc1=O)NCC1CCCO1 (stereo not drawn)	-16	-57*	0	-64	-3
CCN(CC)c1ccc(/C=N/NC(=O)c2ccc3nc[nH]c3c2)c(O)c1	10	-4	96*	-6	109*
CC(C)(C)NC(=O)C(=O)N/N=C/c1ccc(Br)cc1	-5	11	0	13	1
SMILES	T cruzi repl	HSF1 inhib	HIF activator	HSF-1 act	Calb FLC
COc1ccc(OC)c(NC(=O)Cn2c(=O)n(CC3CCCO3)c(=O)c3cc(OC)c(OC)cc32)c1 (stereo not drawn)	-10	0	0	-1	0
O=C(CCCCCN1C(=O)c2ccccc2C1=O)Nc1ccc(C(=O)O)cc1	-6	28	-37	63*	-5
O=C(N/N=C/c1ccc(O)cc1)c1[nH]c2ccc(Br)cc2c1-c1ccccc1	6	-58*	0	-69	14
Cc1ccc(OCC(=O)N2CCc3ccccc3C2)c(Br)c1	11	59	0	76*	-3
Cc1cc(C(=O)CSc2nncs2)c(C)n1Cc1ccco1	-8	31	-2	50	5
Cc1cccc2c1-c1sc(C(=O)Nc3nccs3)cc1CO2	-9	30	4	56*	-10
O=C(c1cccc(N2C(=O)C3C4C=CC(C4)C3C2=O)c1)N1CCN(c2ccccc2)CC1 (stereo not drawn)	3	-4	0	-1	-8
O=C(NC1CCCC1)c1sc(=S)n2c1[nH]c(=O)c1ccccc12	11	-42	0	-49	20
CCC(C)(C)n1nnnc1C(c1cccnc1)N1CCC(Cc2ccccc2)CC1 (stereo not drawn)	64*	11	0	19	-19
O=C(N/N=C\c1cn[nH]c1-c1ccccc1)c1cccnc1	-19	-2	0	7	5
O=C(NCC(c1cccnc1)N1CCN(c2ccccc2)CC1)c1ccco1 (stereo not drawn)	65*	0	0	4	4
Cc1ccc(CN2CCN(/N=C\c3cccc([N+](=O)[O-])c3)CC2)cc1	11	5	0	8	-20
COc1ccc(CNC2CCCc3ccccc32)cc1OC (stereo not drawn)	5	3	2	-6	-6
COc1ccc(-c2nc(-c3ccc(O)cc3O)cs2)cc1OC	35	45	4	68*	u
Cc1nn(Cc2ccc(Cl)cc2Cl)c(C)c1NC(=O)c1ccc(COc2cc(Cl)ccc2Cl)o1	59*	9	1	17	8
NC(=S)Nc1cccc2[nH]ncc12	-3	-2	-1	7	0
COc1ccccc1C(CNC(=O)c1ccc(NS(=O)(=O)c2ccc3c(c2)OCCO3)cc1)N(C)C (stereo not drawn)	-9	-6	0	-2	-2
c1ccc(CSc2nnc(-c3ccco3)o2)cc1	-9	12	u	16	0
O=C(c1ccccn1)N1CCCC(N2CCN(c3ccc(F)cc3)CC2)C1 (stereo not drawn)	-7	0	0	1	-3
COc1ccc(N=C2S/C(=C\c3ccc(OCC(=O)O)cc3)C(=O)N2CCc2c[nH]c3ccccc23)cc1	0	9	0	3	16
COC(=O)c1ccc(CNCC(O)COc2ccc(-c3ccccc3)cc2)cc1 (stereo not drawn)	33	-5	0	7	-11
CCOc1ccccc1CNC(=O)C1CCN(c2nnc(C)c3c(C)n(-c4ccc(C)cc4)nc23)CC1	57*	11	-5	24	-4
Clc1ccc(CCNc2nc3ccccc3n3nnnc23)cc1	9	26	0	51*	1
O=C(COC(=O)CCN=C1NS(=O)(=O)c2ccccc21)NNC(=O)c1ccccc1	4	-8	0	-1	10

From PubChem BioAssay
